Screening data from PubChem BioAssay.
This is a sample that favours compounds with a hit; in the whole collection about 1.6% have one here.
Rpn11 block – Rpn11 (PSMD14) deubiquitinase inhibitors, primary screen, biochemical, fluorescence polarization, uHTS. 360,000 compounds, 0.59% hits. calls only at 20 µM. human 26S proteasome, Ub4-pepOG fluorescence polarization; 20S core pre-blocked with epoxomicin. AID 588493, 2011. 26S proteasome non-ATPase regulatory subunit 14 (Homo sapiens), O00487;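 active = inhibition at 20 µM, scaled to each plate's controls, above about 33%, limit read from the data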
TPT1 inh – Candida albicans TPT1 enzyme inhibitors, primary screen, biochemical, fluorescence polarization. recombinant caTPT1, FP RNA substrate dephosphorylation. inhibition, % at 5 µM. tRNA 2'-phosphotransferase TPT1 (Candida albicans SC5314). 300,000 compounds, 0.81% hits;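 active = inhibition above the mean of all tested compounds plus 3 SD, set per screening campaign, cut at about 24% in these data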;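 also: plate controls were DMSO alone for no effect and ferristatin control at 100 nM for full effect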
PKA-R2B act – activators of PKA-R2B holoenzyme, primary screen, biochemical, fluorescence polarization, Cy5-IP20, human; cAMP-dependent protein kinase catalytic subunit beta (Homo sapiens) + cAMP-dependent …; PKA-R2B holoenzyme dissociation; R2B truncated from residue 108, S112A mutant; 0% DMSO only, 100% 113 µM cGMP; activation, % at 11.4 µM; 340,000 compounds, 0.079% hits; AID 504700, 2011;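 active = activation above a cutoff set at the mean over all compounds plus 3 SD, cut at about 18% in these data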;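 also: higher means more holoenzyme dissociation and a rise in polarization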
PKA-R1A activ – activators of PKA-R1A holoenzyme, primary screen, biochemical, fluorescence polarization, Cy5-IP20, bovine R1A, mouse PKAc | cAMP-dependent protein kinase type I-alpha regulatory subunit (Bos taurus) + … | PKA-R1A dissociation; scaled: DMSO 0%, 113 µM cGMP 100% | activation, % at 11.4 µM | 340,000 compounds, 0.083% hits;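 active = percent activation above the mean of all tested compounds plus 3 SD, cut at about 19% in these data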;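 also: higher means more PKAc released from R1A so a rise in polarization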
CSN deneddyl inh – inhibitors of CSN-mediated cullin deneddylation, primary screen, biochemical, fluorescence polarization, uHTS; Purified CSN, SCF-Nedd8-OG deneddylation; inhibition, % at 12.5 µM; 360,000 compounds, 0.38% hits;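 active = pattern-corrected inhibition above about 35%, with an unprinted fluorescence ratio check between 0.5 and 1.5, limit read from the data, passing the limit was not always enough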;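 also: 0% = enzyme with substrate and 100% = substrate without enzyme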
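Assay system: purified human Csn5 enzyme expressed in HEK293T cells; measure: % inhibition; also added: SCFSkp2-Nedd8OG substrate at 10 nM final; technique: fluorescence polarization; times: reaction 90 min, room temperature; medium: Tris buffer pH 7.5, NaCl, DTT, Tween-20, trehalose, ovalbumin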
HNF4A DNA FP – change in binding of human HNF4A to DNA, primary screen, biochemical, fluorescence polarization, FITC-DNA | activity change, % at 10 µM | 360,000 compounds, 0.3% hits | Hepatocyte nuclear factor 4-alpha (Homo sapiens), P41235 | 1 h; in the data active = activity change above about 30%, passing the limit was not always enough
TPT1 inh confirm – Candida albicans TPT1 inhibitors, confirmation, biochemical, fluorescence polarization, triplicate. shares compounds with TPT1 inh. recombinant caTPT1, RNase T1 coupled. inhibition, % at 5 µM. 2,400 compounds, 74% hits. AID 2149, 2009;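 active = inhibition above the primary screen limit, the mean inhibition of all tested compounds plus 3 SD, cut at about 25% in these data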
RNase T1 inh – RNase T1 inhibitors, counter-screen for TPT1 inhibitor project, biochemical, fluorescence polarization. 2,400 compounds, 83% hits. shares compounds with TPT1 inh. AID 2153, 2009. inhibition, % at 5 µM. RNase T1 cleavage, 1536-well;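 active = inhibition above the solvent-only control well mean plus 3 SD, limit set per screening run, cut at about 23% in these data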;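 also: plate controls were DMSO wells with enzyme for no effect and wells without RNase T1 for full effect; inhibitors block cleavage so intact labeled substrate keeps polarization high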
Rpn11 inh conf – Rpn11 (PSMD14) deubiquitinase inhibitors, confirmation, biochemical, fluorescence polarization, single concentration; shares compounds with Rpn11 block; purified human 26S proteasome, Ub4-pepOG fluorescence polarization; proteasome pretreated with epoxomicin; inhibition, % at 20 µM; 1,900 compounds, 29% hits
MMP-2 counter – MMP-2 enzyme inhibition, confirmation, counter-screen for RPN11 inhibitor project, biochemical, fluorescence, single concentration | shares compounds with Rpn11 block | recombinant MMP-2, FRET peptide cleavage fluorescence | inhibition, % at 20 µM | 1,900 compounds, 4% hits | AID 602330, 2012;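 also: human MMP-2 activated beforehand with APMA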
Thrombin FP – bovine thrombin protease inhibition, confirmation, counter-screen for Rpn11 inhibitor project, biochemical, fluorescence polarization, single concentration; shares compounds with Rpn11 block; bovine thrombin cleavage of Ub4-pepOG; inhibition, % at 20 µM; 1,900 compounds, 13% hits; AID 602333, 2012;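 active = mean inhibition at least 40% at 20 µM, or signal 3 deviations below plate average, so some actives read negative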;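 also: plate controls were thrombin with DMSO for no effect and buffer wells lacking thrombin for full effect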
Target sequence (P00735 whole entry, looked up): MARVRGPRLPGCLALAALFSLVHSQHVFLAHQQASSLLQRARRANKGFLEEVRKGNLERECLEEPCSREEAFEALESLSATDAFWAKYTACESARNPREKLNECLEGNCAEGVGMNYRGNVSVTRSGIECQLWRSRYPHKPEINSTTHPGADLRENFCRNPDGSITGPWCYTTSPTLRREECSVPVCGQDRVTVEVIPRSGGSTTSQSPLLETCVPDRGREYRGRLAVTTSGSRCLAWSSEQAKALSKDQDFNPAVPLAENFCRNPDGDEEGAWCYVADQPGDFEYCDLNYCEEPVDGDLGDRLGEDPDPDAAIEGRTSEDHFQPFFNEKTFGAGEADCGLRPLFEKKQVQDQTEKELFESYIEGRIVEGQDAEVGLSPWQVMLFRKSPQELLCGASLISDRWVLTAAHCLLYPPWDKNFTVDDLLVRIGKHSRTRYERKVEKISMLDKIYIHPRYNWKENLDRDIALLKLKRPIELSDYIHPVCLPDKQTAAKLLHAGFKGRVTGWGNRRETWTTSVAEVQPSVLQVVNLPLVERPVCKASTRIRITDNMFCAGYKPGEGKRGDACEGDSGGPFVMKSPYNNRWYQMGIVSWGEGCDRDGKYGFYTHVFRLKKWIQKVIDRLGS
Starred values were filed as active, the others as inactive; ! = not active in a repeat. Rule as the data show it, unless noted: active = inhibition above about 40%; inactive = the rest.

For COc1ccc(CN2C(=O)NC(=O)/C(=C/c3ccoc3)C2=O)cc1 the results were Rpn11 block active, TPT1 inh 174*, PKA-R2B act -14, PKA-R1A activ -3, CSN deneddyl inh 161, HNF4A DNA FP 16, TPT1 inh confirm 19, RNase T1 inh 32*, Rpn11 inh conf 96*, MMP-2 counter 44* and Thrombin FP 10.
For CN1CCCN(C(=O)COc2cccc(C(F)(F)F)c2)CC1 the results were Rpn11 block inactive, TPT1 inh -2, PKA-R2B act -4, PKA-R1A activ 3, CSN deneddyl inh 1 and HNF4A DNA FP 7.
Screening CC1=NCCc2c1[nH]c1ccccc21 returned Rpn11 block active, TPT1 inh 25*, PKA-R2B act -1, PKA-R1A activ -8, CSN deneddyl inh 18, HNF4A DNA FP 37, TPT1 inh confirm 17, RNase T1 inh 22*, Rpn11 inh conf -4, MMP-2 counter -29 and Thrombin FP -6.
For Cc1ccc(CN2CCCN(Cc3ccccc3C)S2(=O)=O)cc1 the results were Rpn11 block inactive, TPT1 inh 0, PKA-R2B act -14, PKA-R1A activ -13, CSN deneddyl inh -5 and HNF4A DNA FP 2.
For O=c1[nH]c(=O)n(Cc2ccc(F)cc2)c(O)c1/C=N/Nc1ccccc1 the results were Rpn11 block inactive, TPT1 inh -2, PKA-R2B act -6, PKA-R1A activ -15, CSN deneddyl inh 7 and HNF4A DNA FP 2.
Screening O=C1NC(=S)N(c2ccccc2F)C(=O)/C1=C\c1cccs1 returned Rpn11 block inactive, TPT1 inh 9, PKA-R2B act 0, PKA-R1A activ -3, CSN deneddyl inh 7 and HNF4A DNA FP -2.
COc1ccc(-n2c(O)c(/C=C3\C=Nc4ccc(Br)cc43)c(=O)[nH]c2=O)cc1 was read as Rpn11 block active, TPT1 inh 33*, PKA-R2B act 5, PKA-R1A activ 10, CSN deneddyl inh 16, HNF4A DNA FP 0, TPT1 inh confirm 26*, RNase T1 inh 32*, Rpn11 inh conf -19, MMP-2 counter -37 and Thrombin FP -65.
`CN1C(=O)/C(=C\c2ccc(Br)s2)C(=O)NC1=S` gave Rpn11 block active, TPT1 inh 25*, PKA-R2B act 1, PKA-R1A activ 3, CSN deneddyl inh 11, HNF4A DNA FP 1, TPT1 inh confirm 15, RNase T1 inh 27*, Rpn11 inh conf -2, MMP-2 counter -1 and Thrombin FP 6.
CN(C(=O)CN1CC=C(c2ccccc2)CC1)c1c(N)n(Cc2ccccc2)c(=O)[nH]c1=O was read as Rpn11 block inactive, TPT1 inh 3, PKA-R2B act -1, PKA-R1A activ 2, CSN deneddyl inh -9 and HNF4A DNA FP 0.
Screening CC(C)(O)C1C2OC(=O)C1C1(O)CC3OC34C(=O)OC2C14C (stereo unspecified) returned Rpn11 block inactive, PKA-R2B act 11, PKA-R1A activ -2, CSN deneddyl inh -2 and HNF4A DNA FP 1.
Screening CCC(=O)OC(Cc1ccccc1)(c1ccccc1)[C@H](C)CN(C)C (stereo partly specified) returned Rpn11 block inactive, PKA-R2B act 6, PKA-R1A activ 4, CSN deneddyl inh 9 and HNF4A DNA FP 2.
Screening Cc1ccccc1-n1c(O)c(/C=C2/C(c3ccccc3)=Nc3ccccc32)c(=O)[nH]c1=O returned Rpn11 block active, TPT1 inh 6, PKA-R2B act -6, PKA-R1A activ -12, CSN deneddyl inh -4, HNF4A DNA FP 3, Rpn11 inh conf 35, MMP-2 counter 10 and Thrombin FP 25.
COc1ccc2nc(/N=C/c3c(O)n(-c4cccc(Cl)c4)c(=O)[nH]c3=O)sc2c1 was read as Rpn11 block active, TPT1 inh 55*, PKA-R2B act 17, PKA-R1A activ -8, CSN deneddyl inh 23, HNF4A DNA FP 1, TPT1 inh confirm 14, RNase T1 inh 17, Rpn11 inh conf 2, MMP-2 counter -22 and Thrombin FP -13.
`Cc1ccc(C(=O)c2cc(Br)ccc2N)cc1` gave Rpn11 block inactive, TPT1 inh 1, PKA-R2B act 8, PKA-R1A activ -9, CSN deneddyl inh -5 and HNF4A DNA FP 1.
For O=c1[nH]c(=O)n(-c2ccc(F)cc2)c(O)c1C=Nc1ccccc1N1CCCC1 the results were Rpn11 block active, TPT1 inh 1, PKA-R2B act -3, PKA-R1A activ -8, CSN deneddyl inh 16, HNF4A DNA FP 58*, Rpn11 inh conf 16, MMP-2 counter 29 and Thrombin FP -52.
Cc1ccc(N2C(=O)NC(=O)/C(=C\c3cn(CC(=O)O)c4ccccc34)C2=O)cc1 was read as Rpn11 block inactive, TPT1 inh 10, PKA-R2B act 0, PKA-R1A activ 5, CSN deneddyl inh 4 and HNF4A DNA FP 0.
